Measured values published in ChEMBL document CHEMBL4043073, “Boronic Acid Modifications Enhance the Anti-Influenza A Virus Activities of Novel Quindoline Derivatives” (J Med Chem, 2017).
The source made the active and inactive calls. The rule behind the calls is not given here.

Assays:
NCI-H1299 = experiment: Cytotoxicity against human H1299 cells at 20 uM after 48 hrs by resazurin based fluorescence method; type: cell-based; conditions: nci-h1299, 48 h
In short: (§1)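 Confluent MDCK, A549 or H1299 cells exposed in triplicate to compound for 48 h at 37 °C (A549/H1299 at 20 μM). Resazurin added to 0.2 mg/mL final for 16 h. Fluorescence read at ex 544 / em 595 nm; viability as % of untreated.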

[1] = Drug uptake in human A549 cell nucleus at 20 uM after 4 hrs by DAPI staining based confocal microscopic analysis; type: ADME; conditions: a549, 4 h
In short: (§2)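 A549 cells incubated with 20 μM compound 4 h at 37 °C, then fixed and DAPI-stained. Compound intrinsic fluorescence located by confocal microscopy.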

A549 = experiment: Cytotoxicity against human A549 cells at 20 uM after 48 hrs by resazurin based fluorescence method; type: cell-based; conditions: a549, 48 h; in short: as §1
Influenza A virus [2] = experiment: Antiviral activity against Influenza A virus (A/Puerto Rico/8/34(H1N1)) infected in A549 cells assessed as reduction in localization of viral NP protein in nucleus at 10 uM preincubated with virus at 37 degC for 1 hr followed by viral adsorption at 4 degC for 1 hr and subsequent infection in A549 cells measured at 2 to 4 hrs post infection by FITC-staining based immunofluorescence microscopic method; type: functional, cell-based; conditions: A/Puerto Rico/8/1934(H1N1)
In short: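 PR8 (MOI 1.0) pretreated with 10 μM compound 1 h at 37 °C, adsorbed 1 h at 4 °C, then A549 cells were kept in infecting medium with 10 μM compound. Fixed with 4% paraformaldehyde at 2 or 4 h p.i., permeabilised with Triton X-100 and blocked. Anti-NP plus FITC secondary, confocal imaging; nuclear NP intensity per unit area quantified (n = 30 images).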

[3] = Cytotoxicity against MDCK cells after 48 hrs by resazurin based fluorescence method; type: cell-based, Canis lupus familiaris; conditions: dog; in short: as §1
Influenza A virus [4] = experiment: Antiviral activity against Influenza A virus (A/Puerto Rico/8/34(H1N1)) infected in MDCK cells assessed as reduction in virus titer preincubated with virus for 1 hr followed by viral infection measured after 24 hrs by crystal violet staining based plaque assay; type: functional, cell-based; conditions: A/Puerto Rico/8/1934(H1N1)
In short: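 PR8 (MOI 1.0) preincubated with compound (2.5–10 μM) 1 h at 37 °C, then used to infect MDCK cells. After adsorption, medium with the same compound concentration was added. At 24 h p.i. supernatant virus titer was measured by plaque assay; n = 3.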

Influenza A virus [5] = experiment: Antiviral activity against Influenza A virus H3N2 strain (A/swine/Minnesota/02719/2009) infected in MDCK cells assessed as reduction in viral HA titer by measuring reduction in chicken RBC […] after 24 hrs by hemagglutination test; type: functional, cell-based
In short: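 MDCK cells infected at MOI 3.0 (single-cycle) with PR8, Cal09 or swine H3N2 Minnesota, then treated with compound for 24 h. Supernatant HA titers were read by 2-fold serial dilution with an equal volume of 1% chicken RBCs, 60 min at 4 °C. Expressed as percent of untreated-cell HA titer; IC50 derived; n = 4.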

Influenza A virus [6] = experiment: Antiviral activity against Influenza A virus (A/Puerto Rico/8/34(H1N1)) infected in MDCK cells assessed as virus yeild reduction at 10 uM treated during viral adsorption for 1 hr measured at 24 hrs post infection by crystal violet staining based plaque assay; type: functional, cell-based; conditions: A/Puerto Rico/8/1934(H1N1)
In short: (§3)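 Time-of-addition on MDCK cells, PR8 MOI 1.0, 10 μM compound. Three arms: cells pretreated before infection; compound present during adsorption 1 h at 4 °C; or compound added after removal of unadsorbed virus. Virus yield at 24 h p.i. by plaque assay; n = 3.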

Influenza A virus [7] = experiment: Antiviral activity against Influenza A virus (A/Puerto Rico/8/34(H1N1)) infected in MDCK cells assessed as virus yeild reduction at 10 uM treated post 1 hr of viral adsorption measured at 24 hrs post infection by crystal violet staining based plaque assay; type: functional, cell-based; conditions: A/Puerto Rico/8/1934(H1N1); in short: as §3
Vero [8] = experiment: Inhibition of Influenza A virus (A/Puerto Rico/8/34(H1N1)) hemagglutinin expressed in African green monkey Vero cells assessed as reduction in acid-induced syncytium formation preincubated at pH 7 for 15 mins followed by incubation at pH 5 for 10 mins measured after 2 hrs by Hema3Stat Pak-staining based microscopic analysis; type: cell-based; conditions: Influenza A virus (A/Puerto Rico/8/1934(H1N1))
In short: (§4)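 Vero cells transfected with PR8 HA plasmid. At 16 h HA was cleaved with 5 μg/mL TPCK-trypsin for 15 min at 37 °C. Cells were preincubated with compound 15 min at 37 °C, then held at pH 5.0 with compound for 10 min at 37 °C. After rinsing, cells were kept 2 h in 10% FBS medium, stained with Hema3Stat Pak and examined for syncytia by microscopy.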

[9] = test system: Influenza A virus (A/Puerto Rico/8/1934(H1N1)); experiment: Inhibition of Influenza A virus (A/Puerto Rico/8/34(H1N1)) neuraminidase using MUNANA as substrate preincubated for 30 mins followed by substrate addition measured after 30 mins by fluorescence assay relative to control
In short: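 Inactivated PR8 virus supernatant mixed with compound (10 μM) in 33 mM MES […], 4 mM CaCl2 for 30 min at 37 °C. MUNANA (20 μM) was added for 30 min at 37 °C and the reaction stopped with glycine/ethanol pH 10.7. Fluorescence read at ex 360 / em 440 nm; zanamivir 10 μM as reference; n = 3.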

Canis lupus familiaris [10] = species on record: Canis lupus familiaris; experiment: (§5) Inhibition of MAPK signaling-mediated nuclear import of viral RNP in MDCK cells infected with Influenza A virus (A/Puerto Rico/8/34(H1N1)) assessed as ERK1/2 phosphorylation at 10 uM preincubated with virus for 1 hr followed by viral infection after 4 hrs by Western blot method relative to control (reference value: 1.4); type: cell-based
In short: (§6)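 PR8 (MOI 1.0) pretreated with compound 1 h at 37 °C, then MDCK cells were kept in infecting medium with 5 or 10 μM for 4 h; ribavirin 50 μg/mL as comparator. Lysates were immunoblotted for phospho-ERK1/2, p38, NF-κB or Akt, with β-actin/GAPDH loading controls and AP/NBT-BCIP detection. Densitometry was normalised to uninfected cells (= 1.0); n = 3.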

Canis lupus familiaris [11] = species on record: Canis lupus familiaris; experiment: as §5, with “p38” for “ERK1/2”, “5” for “10”, “5.1)” for “1.4)”; type: cell-based; in short: as §6
Canis lupus familiaris [12] = species on record: Canis lupus familiaris; experiment: as §5, with “p38” for “ERK1/2”, “5.1)” for “1.4)”; type: cell-based; in short: as §6
Canis lupus familiaris [13] = species on record: Canis lupus familiaris; experiment: Inhibition of NFkappaB activation-mediated viral endocytosis in MDCK cells infected with Influenza A virus (A/Puerto Rico/8/34(H1N1)) assessed as Akt phosphorylation level at 10 uM preincubated with virus for 1 hr followed by viral infection measured after 4 hrs by Western blot method relative to control (reference value: 1.4); type: cell-based; in short: as §6
[14] = Drug uptake in human A549 cells at 20 uM after 4 hrs by DAPI staining based confocal microscopic analysis; type: ADME, cell-based; conditions: a549, 4 h; in short: as §2
[15] = Drug uptake in human A549 cell cytoplasm at 20 uM after 4 hrs by DAPI staining based confocal microscopic analysis; type: ADME; conditions: a549, 4 h; in short: as §2
[16] = Drug uptake in human A549 cell membranes at 20 uM after 4 hrs by DAPI staining based confocal microscopic analysis; type: ADME; conditions: a549, 4 h; in short: as §2
[17] = Selectivity index, ratio of CC50 for MDCK cells to IC50 for Influenza A virus (A/Puerto Rico/8/34(H1N1)) infected in MDCK cells by plaque assay; type: toxicity, cell-based; conditions: dog, read-out: Ratio CC50/IC50
Vero [18] = experiment: Inhibition of Influenza A virus (A/Puerto Rico/8/34(H1N1)) hemagglutinin expressed in African green monkey Vero cells assessed as reduction in acid-induced syncytium formation treated at pH 5 for 10 mins measured after 2 hrs by Hema3Stat Pak-staining based microscopic analysis; type: cell-based; conditions: Influenza A virus (A/Puerto Rico/8/1934(H1N1)); in short: as §4

SMILES: O=C(Nc1ccccc1Nc1c2ccccc2nc2c1[nH]c1ccccc12)c1cccc(B(O)O)c1
- Activity (NCI-H1299): Non-Toxic
- Drug uptake [1]: Not Active
- Activity (A549): Non-Toxic
- Activity (Influenza A virus [2]): Active
- CC50 at 48 h [3]: 142 µM
- Activity (Influenza A virus [4]): Dose-dependent effect
- IC50 (Influenza A virus [4]): 2.2 µM
- Activity (Influenza A virus [5]): Dose-dependent effect
- IC50 (Influenza A virus [5]): 3 µM
- Activity (Influenza A virus [6]): Active
- Activity (Influenza A virus [7]): inactive
- inhibition (Vero [8]): inactive
- inhibition [9]: 72%
- fold change (FC) (Canis lupus familiaris [10]): 0.6
- fold change (FC) (Canis lupus familiaris [11]): 3.3
- fold change (FC) (Canis lupus familiaris [12]): 2.5
- fold change (FC) (Canis lupus familiaris [13]): 0.8
- Drug uptake [14]: Active
- Drug uptake [15]: Active
- Drug uptake [16]: Active
- selectivity ratio [17]: 56.8 to 64.6
- inhibition (Vero [18]): inactive
